Vif inh: inhibitors of HIV Vif; HEK293T cells, Vif self-association by quenched fluorescence, imaging, 24 h; inhibition, % at 7.49 µM; 340,000 tested, 0.35% active; AID 602346; in the data active = inhibition above about 50%, passing the limit was not always enough
FN deposit inh: fibronectin deposition inhibition; 350,000 tested, 0.086% active; inhibition, % at 12.6 µM; AH1F fibroblasts, Alexa488-fibronectin deposition fluorescence, overnight; AID 743247;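 active = mean inhibition across replicates of 30% or more, regardless of how many single replicates reach that level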;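 also: positive control wells lacked labelled fibronectin entirely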
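Measured by – fluorescence 485/525 nm · System – AH1F fibroblast monolayer, labelled fibronectin deposition · Amount – 10000 cells per well · Buffer or medium – serum-reduced DMEM (2% serum) · Doses – single dose, pinned · Also added – fluorescent fibronectin at 24 nM final · Schedule – 1 h cell attachment, overnight exposure to compound and label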
Ecoli rRNA inh: inhibitors of bacterial rRNA selective over humanized ribosomes; E. coli WT GFP vs humanized-ribosome RFP mutants, fluorescence, 24 h; hits give low values; DMSO median 0, no signal -100; GFP signal change (wild-type ribosome), % (no concentration beside the values); 350,000 tested, 1.6% active;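 active = significant combined selectivity score with lowered wild-type GFP, culture density cut under 30%, mutant RFP and density less affected; inactive = any of these conditions unmet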
miR122 inh: blocks miR-122 activity in Huh7 sensor cells. AID 602342. activation (reporter increase), % at 12.5 µM. Huh7 miR-122 Renilla luciferase sensor, 48 h; neutral wells = 0, positive control = 100. 340,000 tested, 0.3% active;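 active = mean replicate activation score at least 90 and every replicate individually at or above 90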;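 also: higher luciferase means less miR-122 activity so hits act as miR-122 inhibitors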
Env fusion inh: blocks HIV Env-driven cell-cell fusion; 360,000 tested, 1.1% active; inhibition, % at 12.3 µM; HeLa-JRFL Env/CEM21 cell fusion, luciferase;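 active = mean replicate inhibition score of at least 50 and every replicate individually at or above 50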;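 also: 0% = plate neutral controls and 100% = maraviroc near 300 nM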
S100A4 inh HTS: S100A4-myosin IIA interaction inhibition; P26447; S100A4/TAMRA-MyoIIA peptide fluorescence polarization; inhibition, % at 10.7 µM; 360,000 tested, 0.14% active;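 active = mean inhibition of at least 70% across replicates, with every replicate also reaching that level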
Target sequence (P26447 whole entry, looked up): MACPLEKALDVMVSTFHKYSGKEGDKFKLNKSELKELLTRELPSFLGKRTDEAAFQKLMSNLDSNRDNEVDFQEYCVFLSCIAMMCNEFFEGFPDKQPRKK
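Test system: S100A4 monomer protein; Medium: HEPES pH 7.2 with CaCl2, KCl, NaCl, DTT, Triton; Probe or stimulus: TAMRA-labelled myosin IIA heavy-chain peptide probe, 5 nM; Doses: one dose per compound; Times: polarization read 5 min after assay mix addition, stable 5–60 min; Benchmarks: neutral control DMSO, positive control TFP.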
* marks the source's active call; other numbers are inactive results; [ ] = another dose, or the depositor's remark. Sampled rows, rich in hits. Any-hit rate of the full collection: about 2.6%.

How did Cc1n[nH]c(C)c1S(=O)(=O)N(CC(=O)Nc1ccc2c(c1)OCCO2)c1ccc(C(C)C)cc1 do in these assays?
Vif inh: -1; FN deposit inh: -2; Ecoli rRNA inh: -5; miR122 inh: -9; Env fusion inh: 59*; S100A4 inh HTS: -3

What do the screens show for `C[C@H]1CN([C@@H](C)CO)C(=O)Cc2cc(NC(=O)Cc3cn(C)c4ccccc34)ccc2O[C@@H]1CN(C)S(=O)(=O)c1cccs1`?
FN deposit inh: -2; Ecoli rRNA inh: -1; miR122 inh: 7[16.7 µM]; Env fusion inh: -5[16.7 µM]; S100A4 inh HTS: 0

Results for COCCCNC(=S)N1CCN(c2nc(-c3ccc(F)cc3)cs2)CC1 ?
Vif inh: -5; FN deposit inh: -2; Ecoli rRNA inh: -36; miR122 inh: -4; Env fusion inh: 108*; S100A4 inh HTS: -2

How did NC(Cc1ccc(C(F)(F)F)cc1)c1csc(NC(=O)Nc2ccccc2Cc2ccccc2)n1 (stereo unspecified) do in these assays?
Vif inh: 10; FN deposit inh: -13; Ecoli rRNA inh: 5; Env fusion inh: 82*; S100A4 inh HTS: -3

What do the screens show for `COc1ccc(CCN(Cc2cccs2)S(=O)(=O)c2ccc(-n3cnnn3)cc2)cc1OC`?
Vif inh: -3; FN deposit inh: -2; miR122 inh: 69; Env fusion inh: 86*

Results for CC(Oc1ccccc1)C(=O)Nc1nnc(S(=O)(=O)N2CCCCC2)s1 (stereo unspecified) ?
Vif inh: -4; FN deposit inh: 17; Ecoli rRNA inh: -3; miR122 inh: -10; Env fusion inh: 1; S100A4 inh HTS: 0

Results for COc1cccc(-c2cnc3c(NC=O)cc(-c4ccc(O)c(OC)c4)cn23)c1 ?
FN deposit inh: 28; Ecoli rRNA inh: 4; miR122 inh: -5; Env fusion inh: 24; S100A4 inh HTS: 0

What do the screens show for `C[C@H](NC(=O)C[C@@H]1CC[C@H](NC(=O)C2CCOCC2)[C@@H](CO)O1)c1ccccc1`?
FN deposit inh: 8; Ecoli rRNA inh: 1; Env fusion inh: 4[16.7 µM]; S100A4 inh HTS: 111*

What do the screens show for `C[C@@H]1CN([C@@H](C)CO)C(=O)c2cccc(NC(=O)Nc3ccccc3)c2O[C@H]1CN(C)Cc1ccc(C(F)(F)F)cc1`?
Ecoli rRNA inh: -4; miR122 inh: 115*[16.7 µM]; Env fusion inh: -9[16.7 µM]; S100A4 inh HTS: 4

Results for COc1cccc(S(=O)(=O)N2CC[C@H]3[C@H](CO)Nc4ccc(-c5ccc(C#N)cc5)cc4[C@H]32)c1 ?
FN deposit inh: 19; Ecoli rRNA inh: -6; miR122 inh: 3[16.7 µM]

How did COc1ccc2c3c([nH]c2c1)[C@@H](CO)N(C(=O)CC1CC1)CC31CCN(Cc2cncnc2)CC1 do in these assays?
Ecoli rRNA inh: -1

Results for S=C(NCc1cccnc1)Nc1ccc(Oc2ccc(Cl)cc2)cc1 ?
Vif inh: 3; FN deposit inh: -1; Ecoli rRNA inh: -26*; miR122 inh: 7; Env fusion inh: 15; S100A4 inh HTS: -7

What do the screens show for `O=C(NNC(=O)c1cccc(S(=O)(=O)N2CCc3ccccc32)c1)c1ccccc1`?
Vif inh: -14; FN deposit inh: -3; Ecoli rRNA inh: -26*; Env fusion inh: 4; S100A4 inh HTS: -1

How did COC(=O)[C@]1(C)N[C@H](CN(C)S(=O)(=O)c2ccc(OC(F)(F)F)cc2)[C@@H]2C(=O)N(Cc3ccccc3)C(=O)[C@@H]21 do in these assays?
Vif inh: -3; FN deposit inh: -5; Ecoli rRNA inh: -21*; Env fusion inh: 82*; S100A4 inh HTS: -3

What do the screens show for `CC(=O)c1cccc(Nc2nc(-c3ccccc3)nc3ccccc23)c1`?
Vif inh: -22; FN deposit inh: 16; Ecoli rRNA inh: 17; miR122 inh: 4; Env fusion inh: 22; S100A4 inh HTS: -6

How did CCOc1ccc(OCCC(=O)OCC(=O)N2CCN(S(=O)(=O)c3ccc(C)cc3)CC2)cc1 do in these assays?
Vif inh: 12; FN deposit inh: 4; Ecoli rRNA inh: 6; Env fusion inh: -9; S100A4 inh HTS: 5

How did CCCN=Cc1c(CCC)[nH]n(-c2nc3ccccc3s2)c1=O do in these assays?
Vif inh: -2; miR122 inh: -1

How did CCCN(C)C[C@H]1Oc2cc(C#Cc3cccc(OC)c3)ccc2S(=O)(=O)N([C@H](C)CO)C[C@H]1C do in these assays?
FN deposit inh: -2; Ecoli rRNA inh: 0; miR122 inh: 49[16.7 µM]; Env fusion inh: -8[16.7 µM]

What do the screens show for `Cc1oc2c(CN3CCOCC3)c(O)ccc2c(=O)c1-c1ccccc1`?
Vif inh: 6; Ecoli rRNA inh: -24*; miR122 inh: -2; S100A4 inh HTS: 2

Results for COc1cc(C)c(S(=O)(=O)Nc2ccccc2F)cc1C ?
Vif inh: -6; miR122 inh: 123*

Results for Cc1[nH]c2ccccc2c1C(C[N+](=O)[O-])c1cccc(O)c1 (stereo unspecified) ?
Vif inh: 4; FN deposit inh: 4; Ecoli rRNA inh: -33*; miR122 inh: 3; Env fusion inh: 12; S100A4 inh HTS: -2

Results for Cc1ccc(N(C)S(=O)(=O)c2cccc(C(=O)N(C)Cc3cnn(-c4ccccc4)c3)c2)cc1 ?
Vif inh: -24; FN deposit inh: 3; Ecoli rRNA inh: -19; miR122 inh: -3; Env fusion inh: 63*; S100A4 inh HTS: 1

How did Cc1ccc(-c2cc(Cc3ccccc3)c(=O)[nH]n2)cc1 do in these assays?
Vif inh: 0; FN deposit inh: -4; Ecoli rRNA inh: -36*; miR122 inh: -7; Env fusion inh: -5; S100A4 inh HTS: -7

Results for C[C@@H]1CCCCO[C@@H](CN(C)S(=O)(=O)c2ccc(F)cc2)[C@H](C)CN([C@H](C)CO)C(=O)c2cc(NS(=O)(=O)c3cn(C)cn3)ccc2O1 ?
FN deposit inh: -20; Ecoli rRNA inh: -3; miR122 inh: 0[16.7 µM]; Env fusion inh: -35[16.7 µM]; S100A4 inh HTS: 2

Results for CN(C)c1cccc2c1c(NC(=O)Nc1ccccc1)nn2C ?
Vif inh: -2; FN deposit inh: 8; Ecoli rRNA inh: -18*; miR122 inh: 0; Env fusion inh: 15; S100A4 inh HTS: -4

What do the screens show for `COc1ccc(C(=O)C(C)N(C(=O)c2ccc(Cl)cc2Cl)N2C(=O)C3C4C=CC(C4)C3C2=O)cc1` (stereo unspecified)?
miR122 inh: 2; Env fusion inh: 123*

Results for N#C/C(=C\c1ccc(O)cc1)C(=O)NCc1ccccc1 ?
FN deposit inh: -3; Ecoli rRNA inh: -12; miR122 inh: 1; Env fusion inh: -12; S100A4 inh HTS: 1

How did C[C@H]1CN([C@@H](C)CO)C(=O)c2cccc(NC(=O)C3CCCCC3)c2O[C@@H]1CN(C)CC1CCCCC1 do in these assays?
Ecoli rRNA inh: 3; miR122 inh: 57[16.7 µM]; Env fusion inh: 9[16.7 µM]; S100A4 inh HTS: -16

What do the screens show for `CCC(=O)N1C[C@@H](C)[C@@H](OC)CN(C)C(=O)c2ccc(NC(=O)c3ccc(F)cc3)cc2OC[C@@H]1C`?
FN deposit inh: 3; Ecoli rRNA inh: -1; miR122 inh: 1[16.7 µM]; S100A4 inh HTS: -4

High-throughput results: PubChem BioAssay, Broad Institute
